Data on nine compounds can be found in ChEMBL document CHEMBL1145782, “Systematic development of high affinity bis(ammonio)alkane-type allosteric enhancers of muscarinic ligand binding” (J Med Chem, 2003).

Test [1] addresses T1, Muscarinic acetylcholine receptor M2 (Sus scrofa) (UniProt P06199).
T1 sequence (whole entry): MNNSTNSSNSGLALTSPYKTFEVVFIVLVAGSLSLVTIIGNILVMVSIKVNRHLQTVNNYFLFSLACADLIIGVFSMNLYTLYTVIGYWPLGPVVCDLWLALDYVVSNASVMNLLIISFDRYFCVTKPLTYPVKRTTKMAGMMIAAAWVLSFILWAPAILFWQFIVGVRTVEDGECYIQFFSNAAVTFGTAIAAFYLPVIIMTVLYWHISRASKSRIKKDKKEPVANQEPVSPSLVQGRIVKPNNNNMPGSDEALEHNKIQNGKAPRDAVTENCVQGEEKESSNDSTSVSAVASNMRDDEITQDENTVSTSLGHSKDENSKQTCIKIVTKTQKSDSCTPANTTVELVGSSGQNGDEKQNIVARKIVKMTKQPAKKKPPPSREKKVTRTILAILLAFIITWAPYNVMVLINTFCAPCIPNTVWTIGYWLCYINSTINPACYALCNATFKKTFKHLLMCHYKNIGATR
Kind of test: Cooperativity factor pAlpha at porcine heart ventricle muscarinic acetylcholine receptor M2. In a few lines:
(§1)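 Pig heart ventricle homogenates in 2.7 mM MgHPO4, 45 mM Tris-HCl, pH 7.3, 37 °C; [3H]NMS 0.20 nM with increasing test compound concentrations; incubation 180–530 min, calculated to reach equilibrium. Nonspecific binding with 1 μM atropine; bound label separated by rapid vacuum filtration onto glass filters and counted by liquid scintillation. Affinities for free and NMS-occupied receptor derived from binding curves.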

The target in test [2] is T1, Muscarinic acetylcholine receptor M2 (Sus scrofa). Description: Binding affinity for [3H]NMS-occupied muscarinic acetylcholine receptor M2 from porcine heart ventricle. In a few lines: as §1
Test [3] shares this target. Description: Tested for binding of [3H]N-methylscopolamine ([3H]NMS) at porcine heart ventricle muscarinic acetylcholine receptor M2 expressed as -logKa. Summed up: as §1
Test [4] deals with T2, Muscarinic acetylcholine receptor M2 (Sus scrofa, UniProt P06199).
T2 sequence (P06199 whole entry): T1 sequence (whole entry)
Kind of test: Effective concentration required to inhibit dissociation of [3H]NMS from porcine heart ventricles muscarinic acetylcholine receptor M2. In a few lines: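 [3H]NMS dissociation in pig heart ventricle homogenates, Mg/Tris buffer pH 7.3, 37 °C. Membranes equilibrated 30 min with 0.2 nM [3H]NMS, then 1 μM atropine added alone or with various test compound concentrations. Either complete time courses over 120 min or two-point measurement (0 and 10 min); monoexponential apparent k-1 by nonlinear regression; filtration and scintillation counting.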

Turning to `C[N+](C)(CCCCCC[N+](C)(C)CCCN1C(=O)c2cccc3cccc(c23)C1=O)CCCN1C(=O)c2ccccc2C1=O`, in test [1], the pAlpha was -0.2. In test [2], this compound displayed a p alphaKa of 7.04. Moreover, the -logKa in test [3] was found to be 7.24. The same compound showed an EC50 in test [4] of 115 nM.

Regarding `CC(C)(CN1C(=O)c2cccc3cccc(c23)C1=O)C[N+](C)(C)CCCCCC[N+](C)(C)CC(C)(C)CN1C(=O)c2cccc3cccc(c23)C1=O`, the pAlpha in test [1] is 0.53. The compound further showed a p alphaKa in test [2] of 8.04. Besides, the -logKa in test [3] stood at 7.51. In test [4], this compound had an EC50 of 8.51 nM.

For the compound `CC(C)(C)c1ccc2c(c1)C(=O)N(CCC[N+](C)(C)CCCCCC[N+](C)(C)CCCN1C(=O)c3ccccc3C1=O)C2=O`, the pAlpha in test [1] was -0.81. Also, in test [2], the p alphaKa was found to be 6.43. The compound further displayed a -logKa in test [3] of 7.25. In test [4], this compound had an EC50 of 309 nM.

In turn, `Cc1ccc2c(c1)C(=O)N(CCC[N+](C)(C)CCCCCC[N+](C)(C)CCCN1C(=O)c3ccccc3C1=O)C2=O` displayed a pAlpha in test [1] of -0.31. In test [2], this compound had a p alphaKa of 6.42. The -logKa in test [3] came to 6.73. Besides, the EC50 in test [4] was 324 nM.

On to `Cc1ccc2c(c1)C(=O)N(CC(C)(C)C[N+](C)(C)CCCCCC[N+](C)(C)CC(C)(C)CN1C(=O)c3ccccc3C1=O)C2=O`, for which the pAlpha in test [1] came out at 0.17. The compound further returned a p alphaKa in test [2] of 6.9. In addition, the -logKa in test [3] was determined as 6.73. Also, a half-maximal response in test [4] (EC50) required 120 nM.

On to `C[N+](C)(CCCCCC[N+](C)(C)CCCN1C(=O)c2cc(Cl)c(Cl)cc2C1=O)CCCN1C(=O)c2ccccc2C1=O`, for which the pAlpha in test [1] is -0.17. This compound also returned a p alphaKa in test [2] of 6.9. Also, the -logKa in test [3] came out at 7.08. The EC50 in test [4] was 115 nM.

In test [1], `CC(C)(CN1C(=O)c2cccc3cccc(c23)C1=O)C[N+](C)(C)CCCCCC[N+](C)(C)CCCN1C(=O)c2cccc3cccc(c23)C1=O` had a pAlpha of 0.17. The same compound gave a p alphaKa in test [2] of 8.24. In test [3], this compound showed a -logKa of 8.07. The compound further had a concentration giving a half-maximal response (EC50) in test [4] of 7.76 nM.

In test [1], `CC(C)(CN1C(=O)c2cccc3cccc(c23)C1=O)C[N+](C)(C)CCCCCC[N+](C)(C)CCCN1C(=O)c2ccccc2C1=O` [NAPHMETHONIUM] came in with a pAlpha of 0.37. In test [2], this compound returned a p alphaKa of 8.66. The -logKa in test [3] is 8.29. Moreover, the response in test [4] was half-maximal at 4.37 nM (EC50).

`Cc1ccc2c(c1)C(=O)N(CCC[N+](C)(C)CCCCCC[N+](C)(C)CC(C)(C)CN1C(=O)c3ccccc3C1=O)C2=O` gave a pAlpha in test [1] of -0.13. The p alphaKa in test [2] was found to be 7.07. Further, in test [3], the -logKa came to 7.2. In test [4], this compound showed an EC50 of 70.8 nM.

One may read the EC50 as the concentration giving half of the maximal effect.
